Among the data in BindingDB's records for doi:10.1021/acs.jmedchem.7b00861 (Leiden University, 2017) are IC50 and Ki values, retold here.

Where “and” joins values, the source holds several entries; their conditions need not be identical. Identical values can stand only once.

The target in test [1] is T1, Cannabinoid receptor 1 (Homo sapiens, UniProt P21554). Kind of test: Antagonist activity at recombinant human CB1 receptor expressed in HEK293 cell membranes assessed as inhibition of CP55940-induced [35S]GTPgammaS binding preincubated for 1 hr followed by CP55940 addition and subsequent incubation with [35S]GTPgammaS measured after 30 mins by scintillation spectrometry. The method in brief: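 Antagonism was measured by [35S]GTPγS binding at 30 °C on membranes of HEK-293 cells stably expressing recombinant human CB1.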
T1 sequence (P21554 whole entry): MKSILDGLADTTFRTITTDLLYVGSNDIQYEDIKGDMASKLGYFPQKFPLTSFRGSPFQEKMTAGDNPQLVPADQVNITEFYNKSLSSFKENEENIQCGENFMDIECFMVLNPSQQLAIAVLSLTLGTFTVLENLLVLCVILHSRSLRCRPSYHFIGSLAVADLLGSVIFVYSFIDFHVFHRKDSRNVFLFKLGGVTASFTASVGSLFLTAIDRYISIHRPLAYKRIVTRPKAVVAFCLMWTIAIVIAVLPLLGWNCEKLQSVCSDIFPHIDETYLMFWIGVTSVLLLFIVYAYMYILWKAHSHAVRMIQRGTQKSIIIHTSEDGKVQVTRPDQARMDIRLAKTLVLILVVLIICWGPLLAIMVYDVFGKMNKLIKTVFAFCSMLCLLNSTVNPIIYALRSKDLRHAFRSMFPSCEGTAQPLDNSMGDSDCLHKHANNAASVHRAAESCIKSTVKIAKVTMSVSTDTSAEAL
On the technique in general: GTPγS is a poorly hydrolysed GTP analogue; its binding reports G protein activation.

Test [2] addresses T1, Cannabinoid receptor 1. Kind of test: Displacement of [3H]CP55940 from recombinant human CB1 receptor expressed in beta-galactosidase expressing CHOK1 cell membranes after 60 mins by scintillation spectrometry. On the technique in general: In a radioligand displacement assay an active substance lowers the binding of a labelled ligand.

The term IC50 denotes the concentration that gives 50% inhibition. Consider `Cc1c(C(=O)N[C@@H]2CCCC[C@@H]2O)nc(-c2ccc(Cl)cc2Cl)n1-c1ccc(OS(=O)(=O)CCC(F)(F)F)cc1`, for which, at Cannabinoid receptor 1 [1], the half-inhibitory concentration (IC50) worked out at 1.58 nM.
For orientation: Ki means the equilibrium dissociation constant of an inhibitor or competing ligand from its target. Regarding `Cc1c(C(=O)N[C@@H]2CCCC[C@@H]2N(C)C)nc(-c2ccc(Cl)cc2Cl)n1-c1ccc(OS(=O)(=O)CCC(F)(F)F)cc1`, the inhibitory constant (Ki) at Cannabinoid receptor 1 [2] amounted to 2.5 nM. The concentration for half-maximal inhibition (IC50) on Cannabinoid receptor 1 [1] is 79 nM and 83 nM.
For `Cc1c(C(=O)NN2CCCCC2)nc(-c2ccc(Cl)cc2Cl)n1-c1ccc(OCCC(F)(F)F)cc1`, the Ki at Cannabinoid receptor 1 [2] is 0.794 nM. The IC50 on Cannabinoid receptor 1 [1] stood at 5.01 nM.
Regarding `Cc1c(C(=O)NN2CCCCC2)nc(-c2ccc(Cl)cc2Cl)n1-c1ccc(OCCCC(F)(F)F)cc1`, the inhibitory constant (Ki) on Cannabinoid receptor 1 [2] was 0.2 nM.
For the compound `CCCCS(=O)(=O)Oc1ccc(-n2c(-c3ccc(Cl)cc3Cl)nc(C(=O)NN3CCCCC3)c2C)cc1`, the inhibition constant (Ki) at Cannabinoid receptor 1 [2] turned out to be 0.126 nM.
Turning to `Cc1c(C(=O)NN2CCCCC2)nc(-c2ccc(Cl)cc2Cl)n1-c1ccc(OS(=O)(=O)CCCC(F)(F)F)cc1`, the inhibition constant (Ki) on Cannabinoid receptor 1 [2] was determined as 0.1 nM.
Take `Cc1c(C(=O)N[C@H]2CCC[C@H](O)C2)nc(-c2ccc(Cl)cc2Cl)n1-c1ccc(OS(=O)(=O)CCC(F)(F)F)cc1`: the IC50 at Cannabinoid receptor 1 [1] is 1.26 nM.
In the case of `Cc1c(C(=O)N[C@@H]2CCCC[C@H]2O)nc(-c2ccc(Cl)cc2Cl)n1-c1ccc(OS(=O)(=O)CCC(F)(F)F)cc1`, the inhibition constant Ki on Cannabinoid receptor 1 [2] was determined as 0.2 nM.
`Cc1c(C(=O)N[C@H]2CCCC[C@H]2N)nc(-c2ccc(Cl)cc2Cl)n1-c1ccc(OS(=O)(=O)CCC(F)(F)F)cc1`: the Ki on Cannabinoid receptor 1 [2] was determined as 0.316 nM. Also, the 50% inhibitory concentration (IC50) at Cannabinoid receptor 1 [1] turned out to be 6.3 nM.
`Cc1c(C(=O)Nc2ccc(F)nc2)nc(-c2ccc(Cl)cc2Cl)n1-c1ccc(OS(=O)(=O)CCC(F)(F)F)cc1`: the Ki on Cannabinoid receptor 1 [2] stood at 0.1 nM.
On the same count and under the same terms, the value for `Cc1c(C(=O)Nc2ccc(C(F)(F)F)cn2)nc(-c2ccc(Cl)cc2Cl)n1-c1ccc(OS(=O)(=O)CCC(F)(F)F)cc1` was 0.126 nM.
Take `Cc1c(C(=O)NN2CCCCC2)nc(-c2ccc(Cl)cc2Cl)n1-c1ccc(OS(=O)(=O)CCC(C)(C)C)cc1`: at Cannabinoid receptor 1 [2], the inhibitory constant (Ki) worked out at 0.501 nM. For the same compound, the half-maximal inhibitory concentration (IC50) on Cannabinoid receptor 1 [1] is 2 nM.
With `Cc1c(C(=O)NN2CCCCC2)nc(-c2ccc(Cl)cc2Cl)n1-c1ccc(OS(=O)(=O)CCC(F)(F)F)cc1`, at Cannabinoid receptor 1 [2], the inhibitory constant (Ki) was found to be 0.126 nM.
